# Results collected from several papers.
# Protocols differ between the studies behind these lines.
# Target: Rho-associated protein kinase 1 (ROCK1, Homo sapiens, UniProt Q13464)
SMILES,test,setting,remaining binding [%]
C[C@H](c1ccnc(Nc2nc3ccc(-c4cc(N(C)C)ncn4)cc3[nH]2)c1)N1CCN(C(=O)CC(F)(F)F)CC1,"cell-free assay, competition with immobilised ligand",0.1 µM,100
C[C@H]1CCN(c2nccc(-c3cnn4ncccc34)n2)C1,binding,1 µM,81
CC(=O)c1c(NS(C)(=O)=O)c2cc(-c3ccc(Cl)cc3)c(-c3ccc(Cl)cc3Cl)nc2n(C)c1=O,"cell-free assay, competition with immobilised ligand",1 µM,85
c1cnn2ncc(-c3ccnc(N4CCC45COC5)n3)c2c1,binding,1 µM,77
CO[C@H]1CC[C@H](CNc2ccc(S(=O)(=O)NC(=O)c3ccc(N4CCN(CC5=C(c6ccc(Cl)cc6)CC(C)(C)CC5)CC4)cc3Oc3cnc4[nH]ccc4c3)cc2[N+](=O)[O-])CC1,"cell-free assay, competition with immobilised ligand",1 µM,70
O=C(c1ccc(Nc2ncc(Cl)c(-c3cc4ccccc4s3)n2)cc1)N1CCC(N2CCCC2)CC1,"binding, competition with immobilised ligand",1 µM,4.5
CS(=O)(=O)c1cc(C2(NC(=O)c3cncc4c3cnn4-c3ccc(F)cc3)CC2)ccn1,"cell-free assay, competition with immobilised ligand",1 µM,79
Nc1ncc2c(n1)-c1c([nH]c3ccc(C#CC4CC4)cc13)CCCC2,"binding, competition with immobilised ligand",1 µM,100
CN(C)c1nccc(-c2cnn3ncccc23)n1,binding,1 µM,100
Cc1c(NC(=O)c2cc(C(N)=O)nc3cc(F)ccc23)c(C(F)(F)F)nn1Cc1ccc(C#N)cc1,"cell-free assay, competition with immobilised ligand",1 µM,97
COc1ncc2cc3ccccc3nc2c1C#N,"cell-free assay, competition with immobilised ligand",5 µM,84
CN(C)c1ncc(F)c(-c2cnn3ncccc23)n1,binding,1 µM,100
O=C(NCCCN1CCOCC1)c1ccc(Nc2ncc(Cl)c(-c3ccc(Cl)s3)n2)cc1,"binding, competition with immobilised ligand",1 µM,90
c1cncc(-c2cccc(Nc3nccc(NC4CCCCC4)n3)c2)c1,"binding, competition with immobilised ligand",10 µM,10
COc1ccnn2ncc(-c3ccnc(N(C)C)n3)c12,binding,1 µM,93
FC(F)(F)Oc1cccc(-c2cnc3ccc(-c4ccncc4)nn23)c1,"binding, competition with immobilised ligand",5 µM,42
O=C(Nc1c[nH]nc1C(=O)NC1CCNCC1)c1cc(F)cc(F)c1,"binding, competition with immobilised ligand",1 µM,98
Cc1cnc(Nc2ccc(C(=O)N3CCC(N4CCCC4)CC3)cc2)nc1-c1cc2ccccc2s1,"binding, competition with immobilised ligand",1 µM,7.7
N[C@@H]1CCN(c2nccc(-c3cnn4ncccc34)n2)C1,binding,1 µM,94
COc1cnc(Nc2cccc(S(N)(=O)=O)c2)nc1N1CCN(c2ccccc2)C(=O)C1,"binding, competition with immobilised ligand",1 µM,43
O=C(O)c1cc(-c2ccc(C3CCNCC3)cc2)c2ccc(-c3ccc(C(F)(F)F)cc3)cc2c1,"cell-free assay, competition with immobilised ligand",1 µM,100
F[C@@H]1CCN(c2nccc(-c3cnn4ncccc34)n2)C1,binding,1 µM,100
